Measurements taken from ChEMBL document CHEMBL1255300, “Pharmacodynamics of the antibacterial effect and emergence of resistance to tomopenem, formerly RO4908463/CS-023, in an in vitro pharmacokinetic model of Staphylococcus aureus infection” (Antimicrob Agents Chemother, 2008).
In brackets after ≈: the same amount, converted by molar mass. Activity calls are given as the source filed them. No cut-off for these calls is given here.

Experiments:
[1] = tested on: Staphylococcus aureus; assay: Antibacterial activity against methicillin-resistant Staphylococcus aureus 33921 by 10% MH broth method; assay type: functional
Summary of the method: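 MIC by CLSI broth dilution, or by broth dilution in 10% Mueller-Hinton broth at nondoubling dilutions.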

[2] = tested on: Staphylococcus aureus; assay: Antibacterial activity against methicillin-resistant Staphylococcus aureus 33921 infected in in vitro pharmacokinetic model assessed as reduction in viable count at 1500 mg, iv every 8 hrs measured after 12 hrs using 10^6 CFU/ml inoculum; assay type: functional
Summary of the method: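 Single-compartment dilutional in vitro PK model, 10% Mueller-Hinton broth, 37°C, stirred, dilution 132 ml/h. […] Inoculum 10^6 CFU/ml (added 45 min pre-dose) or 10^8 CFU/ml (run overnight). Viable counts by spiral plating, beta-lactamase neutralization, detection limit 10^2 CFU/ml. At least triplicate.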

[3] = tested on: Staphylococcus aureus; assay: Antibacterial activity against methicillin-resistant Staphylococcus aureus 33815 assessed as viable count at 4 times of MIC after 48 hrs using 10^6 CFU/ml inoculum; assay type: functional, organism-based
Summary of the method: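 Population analysis during tomopenem dose-ranging runs in the in vitro PK model (10^6 CFU/ml, T>MIC 0-100%). […] Growth counted as log CFU/ml, detection limit 2 log10.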

[4] = tested on: Staphylococcus aureus; assay: AUBKC (0 to 48 hrs) in methicillin-resistant Staphylococcus aureus 33820 infected in in vitro pharmacokinetic model at 750 mg, iv every 8 hrs using 10^6 CFU/ml inoculum; assay type: functional
Summary of the method: (§1)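 Single-compartment dilutional in vitro PK model at 37°C in 10% Mueller-Hinton broth, stirred, flow 132 ml/h. […] Inoculum 10^6 CFU/ml added 45 min before dosing, or 10^8 CFU/ml run overnight. Viable counts with β-lactamase neutralisation. AUBKC by log-linear trapezoidal rule, at least triplicate.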

[5] = tested on: Staphylococcus aureus; assay: Antibacterial activity against methicillin-resistant Staphylococcus aureus 33921 infected in in vitro pharmacokinetic model assessed as time required to 99.9% killing at 1500 mg, iv every 8 hrs using 10^6 CFU/ml inoculum; assay type: functional
[6] = tested on: Staphylococcus aureus; assay: AUBKC (0 to 48 hrs) in methicillin-resistant Staphylococcus aureus 33921 infected in in vitro pharmacokinetic model at 750 mg, iv every 8 hrs using 10^6 CFU/ml inoculum; assay type: functional; summary of the method: as §1
[7] = tested on: Staphylococcus aureus; assay: Antibacterial activity against methicillin-resistant Staphylococcus aureus 33922 infected in in vitro pharmacokinetic model assessed as reduction in viable count at 1500 mg, iv every 8 hrs measured after 24 hrs using 10^6 CFU/ml inoculum; assay type: functional
[8] = tested on: Staphylococcus aureus; assay: Antibacterial activity against methicillin-resistant Staphylococcus aureus 33820 infected in in vitro pharmacokinetic model assessed as reduction in viable count at 750 mg, iv every 8 hrs measured after 24 hrs using 10^6 CFU/ml inoculum; assay type: functional
Summary of the method: (§2)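 Single-compartment dilutional in vitro PK model, 37°C, stirred, in 10% Mueller-Hinton broth. […] Inoculum 10^6 CFU/ml from a 24-h plate culture was added 45 min before dosing. Viable counts by spiral plating on nutrient agar with β-lactamase neutralization. Log change was taken from time 0; detection limit 10^2 CFU/ml; at least triplicate.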

[9] = tested on: Staphylococcus aureus; assay: Antibacterial activity against methicillin-sensitive Staphylococcus aureus 5956 infected in in vitro pharmacokinetic model assessed as reduction in viable count at 1500 mg, iv every 8 hrs measured after 36 hrs using 10^6 CFU/ml inoculum; assay type: functional
[10] = tested on: Staphylococcus aureus; assay: Antibacterial activity against methicillin-resistant Staphylococcus aureus 33829 assessed as viable count at 4 times of MIC after 48 hrs using 10^6 CFU/ml inoculum; assay type: functional, organism-based
[11] = tested on: Staphylococcus aureus; assay: Antibacterial activity against methicillin-resistant Staphylococcus aureus 33815 infected in in vitro pharmacokinetic model assessed as time required to 99.9% killing at 750 mg, iv every 8 hrs using 10^8 CFU/ml inoculum; assay type: functional
Summary of the method: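 T99 and T99.9 were taken as the times for the count to fall 99% or 99.9% from time 0, using serial viable counts over 48 h. Inoculum was 10^8 CFU/ml, grown overnight in the model before dosing.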

[12] = tested on: Staphylococcus aureus; assay: T>MIC for 3-log drop in count in methicillin-resistant Staphylococcus aureus 33829 in in vitro pharmacokinetic model after 24 hrs using 10^6 CFU/ml inoculum; assay type: functional
[13] = tested on: Staphylococcus aureus; assay: Antibacterial activity against methicillin-resistant Staphylococcus aureus 33820 assessed as viable count at 2 times of MIC after 24 hrs using 10^6 CFU/ml inoculum; assay type: functional, organism-based
[14] = tested on: Staphylococcus aureus; assay: Antibacterial activity against methicillin-resistant Staphylococcus aureus 33921 infected in in vitro pharmacokinetic model assessed as reduction in viable count at 750 mg, iv every 8 hrs measured after 24 hrs using 10^6 CFU/ml inoculum; assay type: functional
[15] = tested on: Staphylococcus aureus; assay: Antibacterial activity against methicillin-resistant Staphylococcus aureus 33922 infected in in vitro pharmacokinetic model assessed as time required to 99% killing at 750 mg, iv every 8 hrs using 10^8 CFU/ml inoculum; assay type: functional
[16] = tested on: Staphylococcus aureus; assay: Antibacterial activity against methicillin-resistant Staphylococcus aureus 33827 assessed as viable count at 4 times of MIC after 48 hrs using 10^6 CFU/ml inoculum; assay type: functional, organism-based
[17] = tested on: Staphylococcus aureus; assay: Antibacterial activity against methicillin-resistant Staphylococcus aureus 33921 infected in in vitro pharmacokinetic model assessed as time required to 99.9% killing at 750 mg, iv every 8 hrs using 10^6 CFU/ml inoculum; assay type: functional
[18] = tested on: Staphylococcus aureus; assay: AUBKC (0 to 24 hrs) in methicillin-sensitive Staphylococcus aureus 5956 infected in in vitro pharmacokinetic model at 750 mg, iv every 8 hrs using 10^6 CFU/ml inoculum; assay type: functional
[19] = tested on: Staphylococcus aureus; assay: AUBKC (0 to 24 hrs) in methicillin-resistant Staphylococcus aureus 33827 infected in in vitro pharmacokinetic model at 750 mg, iv every 8 hrs using 10^8 CFU/ml inoculum; assay type: functional; summary of the method: as §1
[20] = tested on: Staphylococcus aureus; assay: Antibacterial activity against methicillin-sensitive Staphylococcus aureus 5956 infected in in vitro pharmacokinetic model assessed as time required to 99.9% killing at 750 mg, iv every 8 hrs using 10^6 CFU/ml inoculum; assay type: functional
[21] = tested on: Staphylococcus aureus; assay: Antibacterial activity against methicillin-sensitive Staphylococcus aureus 5956 infected in in vitro pharmacokinetic model assessed as reduction in viable count at 1500 mg, iv every 8 hrs measured after 24 hrs using 10^6 CFU/ml inoculum; assay type: functional
[22] = tested on: Staphylococcus aureus; assay: AUBKC (0 to 48 hrs) in methicillin-sensitive Staphylococcus aureus 5956 infected in in vitro pharmacokinetic model at 750 mg, iv every 8 hrs using 10^6 CFU/ml inoculum; assay type: functional
[23] = tested on: Staphylococcus aureus; assay: AUBKC (0 to 24 hrs) in methicillin-resistant Staphylococcus aureus 33815 infected in in vitro pharmacokinetic model at 1500 mg, iv every 8 hrs using 10^8 CFU/ml inoculum; assay type: functional; summary of the method: as §1
[24] = tested on: Staphylococcus aureus; assay: Antibacterial activity against methicillin-resistant Staphylococcus aureus 33820 infected in in vitro pharmacokinetic model assessed as reduction in viable count at 1500 mg, iv every 8 hrs measured after 12 hrs using 10^6 CFU/ml inoculum; assay type: functional; summary of the method: as §2
[25] = tested on: Staphylococcus aureus; assay: T>MIC for 3-log drop in count in methicillin-resistant Staphylococcus aureus 33820 in in vitro pharmacokinetic model after 24 hrs using 10^6 CFU/ml inoculum; assay type: functional
[26] = tested on: Staphylococcus aureus; assay: AUBKC (0 to 24 hrs) in methicillin-resistant Staphylococcus aureus 33820 infected in in vitro pharmacokinetic model at 1500 mg, iv every 8 hrs using 10^6 CFU/ml inoculum; assay type: functional; summary of the method: as §1

C[C@@H](O)[C@H]1C(=O)N2C(C(=O)O)=C(S[C@H]3C[C@@H](C(=O)N4CC[C@H](NC(=O)CNC(=N)N)C4)N(C)C3)[C@H](C)[C@H]12 [TOMOPENEM]
MIC [1]: 0.06 mg/L (≈ 0.112 µM)
log10CFU/ml [2]: 3
Activity [3]: Active
AUBC [4]: 28.6 log10CFU/ml.hr
Time [5]: 12 h
AUBC [6]: 41 log10CFU/ml.hr
log10CFU/ml [7]: 4.2
log10CFU/ml [8]: 4.2
log10CFU/ml [9]: 4.4
Activity [10]: Active
Time [11]: 24 h
fT>MIC [12]: 21.5%
Activity [13]: inactive
log10CFU/ml [14]: 4
Time [15]: 12 h
Activity [16]: inactive
Time [17]: 12 h
AUBC [18]: 27.6 log10CFU/ml.hr
AUBC [19]: 77.4 log10CFU/ml.hr
Time [20]: 6 h
log10CFU/ml [21]: 4.4
AUBC [22]: 27.6 log10CFU/ml.hr
AUBC [23]: 103.5 log10CFU/ml.hr
log10CFU/ml [24]: 4.2
fT>MIC [25]: 20.4%
AUBC [26]: 23.4 log10CFU/ml.hr
